Calls of active or inactive are those of the source. The calls are words filed in the database; no cut-off is given here.
Columns and labels:
HepG2 [1] = experiment: Cytotoxicity against human HepG2 cells assessed as reduction in cell viability after 48 hrs by MTT assay; format: functional, cell-based; conditions: HepG2, 48 h
Procedure, shortened: (§1)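 Cells at 3–4 × 10⁴/mL in DMEM + 10% FBS, pre-incubated 24 h in 5% CO₂. Then exposed 48 h to serial dilutions at 1, 5, 10, 20 and 50 µM; final DMSO <0.1%. MTT (5 mg/mL solution) added for 4 h at 37 °C, supernatant removed, formazan dissolved in DMSO, colorimetric read-out.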

CNE-2 = experiment: Cytotoxicity against human CNE2 cells assessed as reduction in cell viability after 48 hrs by MTT assay; format: functional, cell-based; conditions: CNE-2, 48 h; procedure, shortened: as §1
A549 = experiment: Cytotoxicity against human A549 cells assessed as reduction in cell viability after 48 hrs by MTT assay; format: functional, cell-based; conditions: A549, 48 h; procedure, shortened: as §1
[2] = molecular target: T1, DNA topoisomerase 1 (Homo sapiens) (UniProt P11387); experiment: Inhibition of recombinant human topoisomerase-1-mediated relaxation of supercoiled pBR322 DNA at 500 uM after 30 mins by ethidium bromide staining based assay
T1 sequence (whole entry): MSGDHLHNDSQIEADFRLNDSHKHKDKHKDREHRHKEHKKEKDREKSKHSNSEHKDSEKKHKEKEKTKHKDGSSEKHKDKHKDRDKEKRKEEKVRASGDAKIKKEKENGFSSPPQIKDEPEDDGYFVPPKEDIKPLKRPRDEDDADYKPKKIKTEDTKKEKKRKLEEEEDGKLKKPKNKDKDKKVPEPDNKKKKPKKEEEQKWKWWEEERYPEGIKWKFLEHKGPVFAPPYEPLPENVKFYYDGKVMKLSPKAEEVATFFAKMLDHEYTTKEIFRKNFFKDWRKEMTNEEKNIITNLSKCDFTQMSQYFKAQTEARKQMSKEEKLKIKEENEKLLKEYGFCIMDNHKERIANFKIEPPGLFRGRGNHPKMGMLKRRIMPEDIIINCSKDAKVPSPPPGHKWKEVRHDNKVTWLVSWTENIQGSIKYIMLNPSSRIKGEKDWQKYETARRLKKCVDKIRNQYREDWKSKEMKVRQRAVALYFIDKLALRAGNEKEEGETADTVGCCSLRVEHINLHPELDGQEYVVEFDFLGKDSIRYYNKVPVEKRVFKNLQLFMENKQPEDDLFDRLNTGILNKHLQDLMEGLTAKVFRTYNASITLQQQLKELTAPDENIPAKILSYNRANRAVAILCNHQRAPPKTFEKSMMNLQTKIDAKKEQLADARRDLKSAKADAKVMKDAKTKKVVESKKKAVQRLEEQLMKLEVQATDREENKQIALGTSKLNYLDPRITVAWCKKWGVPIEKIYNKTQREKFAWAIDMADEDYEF
Procedure, shortened: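 Reactions stopped with loading buffer containing 0.5% SDS, bromophenol blue and 15% glycerol. Products run on a horizontal 0.8% agarose gel in 1× TAE at 4 V/cm for 40 min at room temperature. Gel stained with ethidium bromide and imaged.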

HepG2 [3] = experiment: Cell cycle arrest in human HepG2 cells accumulation at S phase at 1 uM after 24 hrs by propidium iodide staining-based flow cytometric analysis (reference value: 45.44%); format: functional
Procedure, shortened: (§2)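 HepG2 seeded at 2 × 10⁵ cells/well in DMEM + 10% FBS. Treated 24 h at 1, 2.5 or 5 µM. Fixed overnight in cold 75% ethanol at 4 °C, RNase-treated 30 min at 37 °C, then propidium iodide-stained 30 min in the dark. Analysed by flow cytometry. Mean ± SD; representative of three independent experiments.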

HepG2 [4] = experiment: Cell cycle arrest in human HepG2 cells accumulation at S phase at 2.5 uM after 24 hrs by propidium iodide staining-based flow cytometric analysis (reference value: 45.44%); format: functional; procedure, shortened: as §2
HepG2 [5] = experiment: Cell cycle arrest in human HepG2 cells accumulation at S phase at 5 uM after 24 hrs by propidium iodide staining-based flow cytometric analysis (reference value: 45.44%); format: functional; procedure, shortened: as §2
HepG2 [6] = experiment: Antitumor activity against human HepG2 cells xenografted in BALB/C nude mouse assessed as tumor volume at 40 mg/kg, ip treated twice per week for 25 days (reference value: 1185.78 +/- 137.44 mm3); format: functional
HepG2 [7] = experiment: Antitumor activity against human HepG2 cells xenografted in BALB/C nude mouse assessed as tumor weight at 40 mg/kg, ip treated twice per week for 25 days (reference value: 0.84 +/- 0.09 g); format: functional
Procedure, shortened: (§3)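 Female BALB/c nude mice, 5–6 weeks old, with subcutaneous flank xenografts of 8 × 10⁶ HepG2 cells. Randomized when tumors reached ~150–200 mm³. Dosed ip twice weekly for 25 days at 40 mg/kg; vehicle was saline with 10% DMSO (n = 6 vehicle, n = 5 per treated group). Caliper measurements every other day, volume = 0.5 × L × W². Tumors excised and weighed at end. Mean ± SD; t-test versus vehicle.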

HepG2 [8] = experiment: Antitumor activity against human HepG2 cells xenografted in BALB/C nude mouse assessed as tumor growth at 40 mg/kg, ip treated twice per week for 25 days relative to control; format: functional; procedure, shortened: as §3
Mus musculus = experiment: Toxicity against BALB/C nude mouse xenografted with human HepG2 cells assessed as body weight loss at 40 mg/kg, ip treated twice per week measured at day 19 post dose; format: organism-based; conditions: in vivo
Procedure, shortened: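 HepG2 subcutaneous xenografts (8 × 10⁶ cells, flank) in female BALB/c nude mice aged 5–6 weeks. At ~150–200 mm³ tumors, ip dosing at 40 mg/kg twice weekly for 25 days; vehicle was saline with 10% DMSO. Body weight tracked every other day from day 1 to day 25. Mean ± SD; t-test versus vehicle.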

| inhibition [2] | Compound | IC50 (HepG2 [1]) [µM] | IC50 (CNE-2) [µM] | IC50 (A549) [µM] | Activity (HepG2 [3]) [%] | Activity (HepG2 [4]) [%] | Activity (HepG2 [5]) [%] | Activity (HepG2 [6]) [mm3] | Activity (HepG2 [7]) [g] | T/C (HepG2 [8]) [%] | Activity (Mus musculus) |
| --- | --- | --- | --- | --- | --- | --- | --- | --- | --- | --- | --- |
| Active | OCCCC[C@@H]1[C@H]2CCCN3CCC[C@H](CN1Cc1cn(Cc4ccc(Br)cc4)c4ccccc14)[C@@H]23 | 3.1 | 3.5 | 22.1 | 55.77 | 60.68 | 64.17 | 737.04 | 0.61 | 55.99 |  |
|  | CCc1c2c(nc3ccc(OC(=O)N4CCC(N5CCCCC5)CC4)cc13)-c1cc3c(c(=O)n1C2)COC(=O)[C@]3(O)CC [IRINOTECAN] |  |  |  |  |  |  |  | 0.47 | 35.08 | Toxic |

Reference: ChEMBL document CHEMBL4152337, “Novel indolo-sophoridinic scaffold as Topo I inhibitors: Design, synthesis and biological evaluation as anticancer agents” (Eur J Med Chem, 2018)
